Sampled rows, rich in hits. Any-hit rate of the full collection: about 4.6%.
CHO parental Ca = signal in parental CHO cells, OX1R antagonist counter-screen; parental CHO-K1, ATP-induced calcium, Fluo-8 fluorescence; inhibition, % at 5.6 µM; actives 0.63% (n = 330,000);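 active = inhibition above that plate's mean sample inhibition plus 3 SD, cut at about 26% in these data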
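Test system: parental CHO cells; detection: calcium-sensitive Fluo-8 fluorescence; evaluation: percent inhibition of calcium signal; also added: ATP as calcium-mobilizing challenge; repeats: one well per compound; control set: ATP-challenged DMSO wells low, unchallenged DMSO wells high; compound: single nominal dose of 5.6 µM per compound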
TAAR1 antag = human TAAR1 antagonism; CHO RD-HGA16 TAAR1, Fluo-8 calcium fluorescence, antagonist; inhibition, % at 3 µM; Q96RJ0; actives 1.5% (n = 360,000);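 active = inhibition above a per-plate cutoff, the mean inhibition of test compounds on that plate plus 3 SD, cut at about 49% in these data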
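Material: CHO RD-HGA16 cells bearing hTAAR1; compound dosing: one-point dosing, 3 µM nominal final; schedule: dye loading 75 min at 37 °C, then 30 min room temperature; measured by: calcium fluorescence with Fluo-8; control set: vehicle and agonist controls; replication: n of 1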
TAAR1 agonist = human TAAR1 agonism | CHO RD-HGA16 TAAR1, Fluo-8 calcium fluorescence; vehicle wells 0%, saturating PEA agonist 100% | activation, % at 3 µM | actives 0.99% (n = 360,000) | Q96RJ0;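 active = activation above the mean activation of all test compounds in the run plus 3 SD, cut at about 38% in these data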
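Benchmarks: low control DMSO, high control PEA (EC100); System: CHO RD-HGA16 cells carrying human TAAR1 plus Gα16; Detection: Fluo-8 fluorescence, 5 s baseline then 140 s kinetic read; Schedule: 17-24 h plating, Fluo-8 75 min 37 °C, 30 min RT; Read-out basis: % activation from peak over basal fluorescence ratio, DMSO-to-PEA scaled.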
GPR7 antagonist = human neuropeptides B/W receptor 1 antagonism; inhibition, % at 4.4 µM; AID 1861; actives 1.1% (n = 290,000); GPR7-expressing cells, fluorescence antagonist assay; in the data active = inhibition above about 16%, passing the limit was not always enough;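 note: cells stimulated with the agonist NPW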
OX1R antag-1 = blocks the human orexin 1 receptor; AID 434989; actives 0.43% (n = 330,000); CHO/OX1R cells, Fluo-8 calcium fluorescence, orexin A; inhibition, % at 5 µM;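 active = inhibition above its plate's threshold, mean inhibition of all tested compounds on the plate plus 3 SD, cut at about 37% in these data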
Target sequence (O43613 whole entry, looked up): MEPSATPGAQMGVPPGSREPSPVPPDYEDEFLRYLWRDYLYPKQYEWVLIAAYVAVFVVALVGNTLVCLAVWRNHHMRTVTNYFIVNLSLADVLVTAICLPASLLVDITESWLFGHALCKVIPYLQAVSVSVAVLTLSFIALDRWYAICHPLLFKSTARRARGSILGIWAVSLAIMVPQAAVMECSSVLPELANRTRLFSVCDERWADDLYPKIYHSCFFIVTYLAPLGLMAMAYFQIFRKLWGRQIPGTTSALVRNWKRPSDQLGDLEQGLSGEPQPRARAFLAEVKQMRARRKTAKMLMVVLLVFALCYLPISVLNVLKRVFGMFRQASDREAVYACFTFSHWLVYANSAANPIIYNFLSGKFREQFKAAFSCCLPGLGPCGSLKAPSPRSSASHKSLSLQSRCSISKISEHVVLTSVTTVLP
OX1R antag-2 = antagonists of human orexin 1 receptor (OX1R); AID 485270; actives 1.8% (n = 330,000); inhibition, % at 6.6 µM; OX1R-expressing cells, FRET antagonist read-out; O43613; in the data active = inhibition mostly above about 38%, no sharp cut-off; inactive = mostly below about 40%
Hits are given with their value.

`O=C(Nc1cccnc1)c1ccc2c(c1)C(=O)N(CC1CCCO1)C2=O` (stereo unspecified) gave CHO parental Ca inactive, TAAR1 antag inactive, TAAR1 agonist inactive, GPR7 antagonist inactive, OX1R antag-1 inactive and OX1R antag-2 73.
Screening COc1cccc(C(=O)Nc2ccc(NC(=O)C3CC=CCC3C(=O)O)cc2)c1 (stereo unspecified) returned CHO parental Ca inactive, TAAR1 antag inactive, TAAR1 agonist inactive, GPR7 antagonist inactive, OX1R antag-1 inactive and OX1R antag-2 inactive.
CCOC(=O)c1c(C)nc2c(C)cccn12 was read as CHO parental Ca inactive, TAAR1 antag inactive, TAAR1 agonist inactive, GPR7 antagonist inactive, OX1R antag-1 inactive and OX1R antag-2 inactive.
Screening COc1cccc(N2CCN(c3ccc(N4C(=O)CCC4=O)cc3[N+](=O)[O-])CC2)c1 returned CHO parental Ca 32.9, TAAR1 antag inactive, TAAR1 agonist inactive, GPR7 antagonist inactive, OX1R antag-1 inactive and OX1R antag-2 inactive.
`Clc1nssc1=Nc1ccccc1` gave GPR7 antagonist inactive.
`O=[N+]([O-])c1ccc(-c2ccc(/C=N/Nc3nc(NCc4ccccc4)nc(N4CCOCC4)n3)o2)cc1` gave CHO parental Ca inactive, TAAR1 antag inactive, TAAR1 agonist inactive, GPR7 antagonist inactive, OX1R antag-1 inactive and OX1R antag-2 inactive.
For CC(=O)Nc1ccc(S(=O)(=O)N2CCN(S(=O)(=O)N3CCCCCC3)CC2)cc1 the results were CHO parental Ca inactive, TAAR1 antag inactive, TAAR1 agonist inactive, GPR7 antagonist 19.2, OX1R antag-1 inactive and OX1R antag-2 inactive.
`O=C(NCCN1C(=O)S/C(=C\c2ccccc2F)C1=O)C1CC(=O)N(Cc2ccccc2)C1` (stereo unspecified) gave CHO parental Ca inactive, TAAR1 antag 54, TAAR1 agonist inactive, OX1R antag-1 inactive and OX1R antag-2 inactive.
Screening COc1ccc2sc3c(=O)[nH]c4ccccc4c3c2c1 returned CHO parental Ca inactive, TAAR1 antag inactive, TAAR1 agonist inactive, GPR7 antagonist inactive, OX1R antag-1 inactive and OX1R antag-2 inactive.
For CCCN(CCC)S(=O)(=O)c1ccc(Cl)c([N+](=O)[O-])c1 the results were CHO parental Ca inactive, TAAR1 antag inactive, TAAR1 agonist inactive, GPR7 antagonist 42, OX1R antag-1 inactive and OX1R antag-2 inactive.
Cc1ccc(-c2csc3ncnc(SCC(=O)NCC4CCCO4)c23)cc1 (stereo unspecified) was read as CHO parental Ca inactive, TAAR1 antag inactive, TAAR1 agonist inactive, OX1R antag-1 inactive and OX1R antag-2 inactive.
c1csc(CNc2nc(Oc3ccncc3)c3sccc3n2)c1 was read as TAAR1 antag inactive and TAAR1 agonist inactive.
`CCOc1ccccc1NC(=S)Nn1cnnc1` gave CHO parental Ca inactive, TAAR1 antag inactive, TAAR1 agonist inactive, GPR7 antagonist inactive, OX1R antag-1 inactive and OX1R antag-2 inactive.
`OC(CNCC(c1ccc(Cl)cc1Cl)c1c[nH]c2ccccc12)c1ccccc1` (stereo unspecified) gave CHO parental Ca 32.6, TAAR1 antag inactive, TAAR1 agonist inactive, GPR7 antagonist inactive, OX1R antag-1 inactive and OX1R antag-2 inactive.
`Cc1cc2nc(N3CCN(C(=O)c4ccco4)CC3)sc2cc1C` gave CHO parental Ca inactive, TAAR1 antag inactive, TAAR1 agonist inactive, OX1R antag-1 inactive and OX1R antag-2 inactive.
O=C1CCC/C1=c1\s/c(=C/c2cccnc2)c(=O)n1-c1ccccc1 was read as TAAR1 antag inactive and TAAR1 agonist inactive.
`O=C(Nc1ccccc1)Nc1ccc(S(=O)(=O)N2CCCCC2)cc1` gave CHO parental Ca 38.0, TAAR1 antag inactive, TAAR1 agonist 50.1, GPR7 antagonist inactive, OX1R antag-1 inactive and OX1R antag-2 inactive.
For COc1ccc(NC(=O)N(C)C[C@H]2OCc3cnnn3CCCC(=O)N([C@@H](C)CO)C[C@H]2C)cc1 the results were TAAR1 antag inactive and TAAR1 agonist inactive.
`C#CCN1C=CC(=O)[C@@H](OC(=O)Nc2ccc(C)cc2)[C@H]1c1ccccc1Br` gave TAAR1 antag inactive and TAAR1 agonist inactive.
`CC(OC(=O)c1oc2ccccc2c1COc1ccccc1)C(N)=O` (stereo unspecified) gave CHO parental Ca inactive, TAAR1 antag inactive, TAAR1 agonist inactive, GPR7 antagonist inactive, OX1R antag-1 inactive and OX1R antag-2 inactive.
Screening Brc1ccc(N/N=C(/N=Nc2nn[nH]n2)c2ccccc2)cc1 returned CHO parental Ca inactive, TAAR1 antag inactive, TAAR1 agonist inactive, GPR7 antagonist inactive, OX1R antag-1 inactive and OX1R antag-2 47.
Screening COCCN1Cc2cc(C(=O)OC)c3c(c2C1=O)c1cc(F)ccc1n3S(=O)(=O)c1cccc(C)c1 returned TAAR1 antag inactive and TAAR1 agonist inactive.
CN(C)CCCNc1ncnc2scc(-c3ccccc3)c12 was read as CHO parental Ca inactive, TAAR1 antag inactive, TAAR1 agonist inactive, GPR7 antagonist inactive, OX1R antag-1 inactive and OX1R antag-2 inactive.
`Cc1cccc2sc(N3CCN(C(=O)C4COc5ccccc5O4)CC3)nc12` (stereo unspecified) gave CHO parental Ca inactive, TAAR1 antag inactive, TAAR1 agonist 50, OX1R antag-1 inactive and OX1R antag-2 inactive.
`COC(=O)C1=C(C)NC(=O)NC1c1ccc([N+](=O)[O-])o1` (stereo unspecified) gave CHO parental Ca inactive, TAAR1 antag inactive, TAAR1 agonist inactive, GPR7 antagonist inactive, OX1R antag-1 inactive and OX1R antag-2 76.6.
`Cn1cc(Cc2ccc(C(=O)N3CCOCC3)cn2)c2ccccc21` gave TAAR1 antag inactive and TAAR1 agonist inactive.
`COc1cccc(/C=N/Nc2snc(SC)c2C#N)c1` gave CHO parental Ca inactive, TAAR1 antag inactive, TAAR1 agonist 42, GPR7 antagonist inactive, OX1R antag-1 inactive and OX1R antag-2 67.
`CC(=NO)c1cc(Br)c2cccc3c2c1CC3` gave TAAR1 antag inactive and TAAR1 agonist inactive.
Cc1ccc(N=C(NOCc2ccc(Cl)cc2Cl)c2nonc2N)c(C)c1 was read as CHO parental Ca inactive, TAAR1 antag 57, TAAR1 agonist inactive, GPR7 antagonist inactive, OX1R antag-1 inactive and OX1R antag-2 inactive.
For Cn1c2c(c(=O)n(C)c1=O)C(C(F)(F)F)(C(F)(F)F)N=C(c1ccc(Cl)cc1)N2 the results were CHO parental Ca inactive, GPR7 antagonist inactive, OX1R antag-1 inactive and OX1R antag-2 56.
For O=C(CN1CCN(c2ccccc2O)CC1)Nc1ccccc1C(=O)NCCc1ccccc1 the results were CHO parental Ca inactive, TAAR1 antag 61, TAAR1 agonist inactive, OX1R antag-1 inactive and OX1R antag-2 inactive.
